Reference: the EternaBench riboswitch data

System: MS2 coat protein
Experiment: apparent Kd, MS2 coat protein; higher = weaker binding; RNA-MaP array; FMN 200 µM where present
How it was run: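 The apparent Kd comes from binding curves fitted cluster by cluster, filtered, and summarised as a median. Those curves followed SNAP-549-labelled MS2 coat protein from 0.7 or 1.5 nM, doubling to 3 µM, on Illumina sequencing-chip clusters where stalled E. coli RNA polymerase had transcribed the designs, without and then with constant ligand. The buffer was 100 mM Tris-HCl pH 7.5, 80 mM KCl, 4 mM MgCl2, BSA, DTT, yeast tRNA and Tween-20, and green signal was normalised to red-channel RNA signal and control-cluster median Fmax.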

[1] = designed as: OFF switch for flavin mononucleotide, no ligand
[2] = ligand present: flavin mononucleotide, designed as: OFF switch for flavin mononucleotide
[3] = designed as: ON switch for flavin mononucleotide, no ligand
[4] = ligand present: flavin mononucleotide, designed as: ON switch for flavin mononucleotide

Sequence | apparent Kd [1] | apparent Kd [2] | apparent Kd [3] | apparent Kd [4]
AAUUAACAUGAGGAUCACCCAUGUGAGGAUAUGGUAUUAUUUGGACAGUUAUGAUCUACCAGAAGGCACAUAUA | 39 nM | 65.1 nM |  | 
AGCUCGCGAAGAGGAUAUACAGCGGCGACCUAUCAUGACGAGCGGGUUACAUGAGGAUCACCCAUGUAGAAGGCUUCCCGACUC | 26.6 nM | 73.9 nM |  | 
GGAUGACAAAGUCAUCCUUAACGAACAUGAGGAUCACCCAUGUAGGAUAUGGAACUCAAAGAGUUCCAGAAGGACAUGUGCCUU | 33.7 nM | 213 nM |  | 
UGUAUGGACAGAGGAUAUGCCGGUAGGAUCUACUAUCGAAGAAUCCUCACAUGAGGAUCACCCAUGUAGAAGGCUGUCCAUACU | 9.36 nM | 42.8 nM |  | 
GUACGGAAGGAGAAGGGCUAGGAGGUCCAGUUUAUGUGUGUUGCAACAUGAGGAUCACCCAUGUAGCAGGAUAUCCUUUGUACA | 85.6 nM | 177 nM |  | 
UUUUGACAUGAGGAUCACCCAUGUGAGGAUAUGGAGCGCGACCGCGCGGUCGCGUACACCAGAAGGCGCAGGAA | 40.3 nM | 70.8 nM |  | 
ACAAAUGGAGGAUAUACAUGAGGAUCACCCAUGUUUAUCCUACAUGUGUGAUAAUAAUGUAGAAGGCCAUUUGA | 19.7 nM | 13.2 nM |  | 
ACGGAACAUGAGGAUCACCCAUGUAUCUGAGAUAAGCUCUCGCAGGAUAUUGAGAGAAGCCUAUUCGAGAAGGGUGACAGCAAA |  |  | 90.1 nM | 30.1 nM
GUACUUGUGCAGAAGGGCAUUGAUUUAGGUUGUUAGGUUGAUCAGAUAUGCAGGAUAUGCUAUACAUGAGGAUCACCCAUGUUC |  |  | 92 nM | 11.7 nM
UUCAGCUCGACAGGAUAUACAUCACUGCUUCGGCAGUGUAUCUUAAUAACAUGAGGAUCACCCAUGUAGAAGGGUCGAGCUGAA | 17.9 nM | 31.4 nM |  | 
GUCAGCUCGUGAGGAUAUACAUGAUAGAUCGAUUAAUUAAUUAAUUUAACAUGAGGAUCACCCAUGUAGAAGGUACGAGCUGAU | 61.6 nM | 45.2 nM |  | 
UCAUUUCUGUAAGGAUAUUAAAACAUGACGAUACAUGAGGAUCACCCAUGUUAAGAAGGUACAAAUACAUAUAAUGCAAUGUUC | 15.7 nM | 14.8 nM |  | 
AACCGACAUGAGGAUCACCCAUGUCAGGAUAUGGACUGACAUCGAAAGGAUGGAGGAACCAGAAGGGACUGGGC | 37.1 nM | 81.6 nM |  | 
UUUUAGUCAGGAUAUACAUGAGGAUCACCCAUGUAAAAUUUUAGUUUAAUUUGAAUGUGUAGAAGGGACAUUUU | 24.7 nM | 22.9 nM |  | 
AUAUCUAUAUCAGGAUAUGGACAGGCCUGUCCGUAUUGAGACAGUAACAUGAGGAUCACCCAUGUCCAGAAGGGAUCGAUGUAU | 48 nM | 40.2 nM |  | 
GUAUUUUUACAGAAGGUGUAUUACAUGAGGAUCACCCAUGUUUUAUGGAAUAAAGAUUUUAUUUACAAGGAUAUGUACUAUUUU |  |  | 31.7 nM | 20.6 nM
AUAAUACAUGAGGAUCACCCAUGUAAUUUAACUUGUAAGAUCAAGGAUAUCAGCUCGUUUAGAGCUGAGAAGGUGAUCACAUGU |  |  | 187 nM | 292 nM
UACAUGAGGAUCACCCAUGUUUUGUCGUGUAUGGUAUUUAUCUAGGAUAUCAUUUUAUUUAGGUAUGAGAAGGAGAAUAUUAAU | 35.4 nM | 36.2 nM |  | 
UGGUACUAGAGAGGAUAUGGGAAGAUACAUGAGGAUCACCCAUGUUUAAGAAUGCCGAGAGGCAACUAGAAGGCCCUAGUACCU |  |  | 490 nM | 31.5 nM
AACAGCUCGUCAGGAUAUACGUCACUGCGUCAGCAGUGUGGUAAGAUCACAUGAGGAUCACCCAUGUAGAAGGGACGAGCUGAU | 14.3 nM | 267 nM |  | 
AAAAAGCGAGGAUAUACAUGAGGAUCACCCAUGUCAAAAGGUAAGACCGCAGAAAAAAGUAGAAGGCGCAAAAA | 63 nM | 137 nM |  | 
UGCAUGCUAGGAUAUACGGGACAUUAGGGUUCGUCGUAUGGACAUGAGGAUCACCCAUGUAGAAGGAGCGUGCU | 18.6 nM | 44.5 nM |  | 
UCCUCGUCAGGAUAUCCACGGAAUAGCGGGAUACCGAGCGUGGAGAAGGGACAUGAGGAUCACCCAUGUAAAAU | 29.4 nM | 61.2 nM |  | 
AACAGGUGAGGAUAUCGAACAACAACAACAACAACAACAAACGAGAAGGCACAUGAGGAUCACCCAUGUAAGAA | 20 nM | 17.5 nM |  | 
CCUCCCUGAGGAUAUCCACCCUCAUACAUGAGGAUCACCCAUGUUCAACCCUGGGUACCCGGAGAAGGCAGAUUUC | 116 nM | 175 nM |  | 
AUCAGCUCGUGAGGAUAUACGUCACUGCGUCAGCAGUGUGGUAAGAUCACAUGAGGAUCACCCAUGUAGAAGGGACGAGCUGAU | 15.6 nM | 45.9 nM |  | 
GGAUGACAAAGUCAUCCUAUUCGAACAUGAGGAUCACCCAUGUAGGAUAUGCUACACAAAGUGUAGCAGAAGGACAUGUGCUUU | 33.8 nM | 171 nM |  | 
GGAUUACAAAUUUAUUUAAUACGAACAUGAGGAUCACCCAUGUAGGAUAUGCUAGUUAAGUAAUAGCAGAAGGACAUGUGCCUU | 10.8 nM | 30.6 nM |  | 

Sequence | apparent Kd [1] | apparent Kd [2] | apparent Kd [3] | apparent Kd [4]
AAAACAUGAGGAUCACCCAUGUAAAGAUCGGUUAAUUAAAGUGAGGAUAUACAAAAUUUUAUAUAGUAGAAGGCACUGGGUACA |  |  | 30.2 nM | 33.4 nM
UGUUGUUGAUAGGAUAUACAGGUAGGAGUAGGAGUAGAAGGAUCUACAUGAGGAUCACCCAUGUAGGAGUGAGA | 16.1 nM | 17.7 nM |  | 
UGUCGGAGCAGAGGAUAUUACAUGAGGAUCACCCAUGUAUUAACCAAUAGCUGGAAACAGCAAUGUAAGAAGGCUGCUCCGACA | 5.11 nM | 7.87 nM |  | 
GGGCUUUGGGAGAAGGUACAUUAAAUUAGUUUAACAUGAGGAUCACCCAUGUAAGGAUAUCCCAUCUUGUAUUAUUAUACAGCC | 11 nM | 13.3 nM |  | 
ACAUUGCGAGGAUAUACAUGAGGAUCACCCAUGUGGUAGCAGAUACGGUAGGGCUAGUGUAGAAGGUGUCAUGG | 112 nM | 96.3 nM |  | 
GCAACGCCUGACAUGAGGAUCACCCAUGUUAGAUUGUUAUGUCAGGAUAUAGUCUCGAAACGAGACUAGAAGGGAUAUGUUGCU |  |  | 888 nM | 122 nM
AGUCGGCGAGGAUAUACAUGAGGAUCACCCAUGUGAGAUAGUGCACGCGUACGUGUACGUAGAAGGCGCUGACA | 12.1 nM | 23.2 nM |  | 
UGAUAGGACAGAGGAUAUACGUAUAAAUAUCCUCACAUGAGGAUCACCCAUGUAGAAGGCUGUCCUAUCUAAGUCGGAAACGAC | 15.6 nM | 317 nM |  | 
UGUACUCAAAGAGUACCAAUACGAACAUGAGGAUCACCCAUGUAGGAUAUGCUACUCAAAGAGUAGCAGAAGGACAUGUGCCUA | 19 nM | 76.3 nM |  | 
CUCUUACAUGAGGAUCACCCAUGUGAGGAUAUAGCGGCCUGAUGAGGGAUCAACAUCGCUAGAAGGUACUUGGG | 101 nM | 106 nM |  | 
GAGUGAUUAGGAUAUACAUGAGGAUCACCCAUGUGCUUCAGCUAGGAGACUAGCAUUGGUAGAAGGAAUUACUC | 16.3 nM | 57.1 nM |  | 
GCACUGGCAGGAUAUACAUGAGGAUCACCCAUGUGAUCCCUUAAGUACAAAAGUACAAGUAGAAGGGCCUGUGC | 771 nM | 188 nM |  | 
UCAGGCUUCGAGAAGGACAUGAAUCGUAGCAUUGCUACGAUCAUUGAUACAUGAGGAUCACCCAUGUAGGAUAUCGGAGUCUGC | 5.99 nM | 6.75 nM |  | 
GCUGCGUACGCAGGAUAUACAUGAGGAUCACCCAUGUAACUCGAACUCUAAGCGGGUGCGCGCAUGUAGAAGGGCGGGCGAGCC | 35 nM | 67.9 nM |  | 
CGGAAAAGGUAGGAUAUGCUAGACGAAAGUCUAGCAGAAGGACCUACAUGAGGAUCACCCAUGUGUCCAAUCCG | 56.3 nM | 24.7 nM |  | 
UUUUUAUGAGAGAAGGAGGACUUCAUGAGGAUCACCCAUGUGUUAGUACUUAGGAUAUUUAAUAACAUGAGGAUCACCCAUGUC |  |  | 51.1 nM | 48.6 nM
CGACAUUACACAGGAUAUCCUCGACUUUGUCGAGGAGAAGGGUGUAAACAUGAGGAUCACCCAUGUAUAAUGUCGAAAUAUAAU |  |  | 221 nM | 28.9 nM
GCGUUGAUGUAGAAGGUACAUGAAUAUAUUUAAUACCUCAAGUAACAUGAGGAUCACCCAUGUAGUAAGGAUAUACAUGAACGC |  |  | 88.6 nM | 56.1 nM
UUUUAACAUGAGGAUCACCCAUGUGAGGAUAUCGAUUUUUAUAUUAAUAUUAAUAAAACGAGAAGGCACAUUUU | 123 nM | 79.3 nM |  | 
GCAGCGUAUGUAGGAUAUCGGUCAGUUUCUGAUCGAGAAGGACAUGAGGAUCACCCAUGUAAAUUACCGACAUUGUCGGGCUGC | 6.5 nM | 8.25 nM |  | 
GACAUGGUCUAGAAGGCCUAUCUAUUUAAGUACGAUUUAGAACAGCAUAGGAGGAUAUGGCUAACAUGAGGAUCACCCAUGUUC |  |  | 49 nM | 23.3 nM
AUCAGCUCGUCAGGAUAUACGUCACUGCUUCGGCAGUGUGGUAAGAUCACAUGAGGAUCACCCAUGUAGAAGGGACGAGCUGAC | 13.6 nM | 237 nM |  | 
CUCAUGUUAGGAUAUGCGCUCAACGUAGUGGUCGAGCUCUAGCAGAAGGAACAUGAGGAUCACCCAUGUUUGCA | 58.1 nM | 26.8 nM |  | 
GUCUGGUUAGGAUAUACAGUGUCCACGAGUUAGUUGCCCUAACAUGAGGAUCACCCAUGUAGAAGGAGCGAGAA | 22.2 nM | 22.6 nM |  | 
AGAGCCUCGUGAGGAUAUACAUGAGGAUCACCCAUGUAAAUGAAAGAUAACGAGGAAACUCGAAUGUAGAAGGCACGAGGCUCA | 24.4 nM | 182 nM |  | 
UUUAUUAGUUAGAAGGCUUGAUGAAUUACAAUGGACAUGAGGAUCACCCAUGUGUAUUCAUGUUAAGAGGAUAUAGUCAUAUAU |  |  | 30.2 nM | 20.2 nM
ACGGAACAUGAGGAUCACCCAUGUAUCUGAGAUAAGCUCUCGCAGGAUAUUCAGAGAAGCCUAUCGGAGAAGGGUGACAGCAAA |  |  | 25.3 nM | 15.5 nM
